Here are results for 20 molecules from ChEMBL document CHEMBL3868583, “6-Aryl substituted 4-(4-cyanomethyl) phenylamino quinazolines as a new class of isoform-selective PI3K-alpha inhibitors” (Eur J Med Chem, 2016).

For orientation: GI50 means the concentration giving 50% growth inhibition. As usually defined, the inhibition is the percentage by which the read-out fell short of the control. A low value points to little suppression.

The nature of assay [1]: Cytotoxicity against human PANC1 cells assessed as cell growth inhibition after 48 hrs by MTT assay. The assay is classed as functional. As to conditions: PANC-1, 48 h. An outline of the steps: (§1)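 MTT assay: 3 × 10^3 cells/well seeded, compounds added after 24 h at final […], 48 h exposure. MTT (2.5 mg/mL in PBS) added, formazan dissolved in DMSO, absorbance 570 nm. Viability as % of untreated; three independent experiments, mean ± SD.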
On the technique in general: Tetrazolium assays rely on reduction of a dye to a coloured formazan, in cell work by metabolically active cells.

Assay [2] is described as follows: Cytotoxicity against human A375 cells assessed as cell growth inhibition after 48 hrs by MTT assay. The assay is classed as functional. As to conditions: A-375, 48 h. The method, boiled down:
as §1

The target in assay [3] is Phosphatidylinositol 4,5-bisphosphate 3-kinase catalytic subunit alpha isoform (Homo sapiens, UniProt P42336). The assay can be described thus: Inhibition of PI3Kalpha (unknown origin) using diC8 PIP2 as substrate at 0.5 uM after 80 mins by ADP-glo assay. For orientation: ADP-Glo turns the ADP formed in a reaction into a luminescent signal.
Chain of Phosphatidylinositol 4,5-bisphosphate 3-kinase catalytic subunit alpha isoform (P42336 whole entry, canonical isoform): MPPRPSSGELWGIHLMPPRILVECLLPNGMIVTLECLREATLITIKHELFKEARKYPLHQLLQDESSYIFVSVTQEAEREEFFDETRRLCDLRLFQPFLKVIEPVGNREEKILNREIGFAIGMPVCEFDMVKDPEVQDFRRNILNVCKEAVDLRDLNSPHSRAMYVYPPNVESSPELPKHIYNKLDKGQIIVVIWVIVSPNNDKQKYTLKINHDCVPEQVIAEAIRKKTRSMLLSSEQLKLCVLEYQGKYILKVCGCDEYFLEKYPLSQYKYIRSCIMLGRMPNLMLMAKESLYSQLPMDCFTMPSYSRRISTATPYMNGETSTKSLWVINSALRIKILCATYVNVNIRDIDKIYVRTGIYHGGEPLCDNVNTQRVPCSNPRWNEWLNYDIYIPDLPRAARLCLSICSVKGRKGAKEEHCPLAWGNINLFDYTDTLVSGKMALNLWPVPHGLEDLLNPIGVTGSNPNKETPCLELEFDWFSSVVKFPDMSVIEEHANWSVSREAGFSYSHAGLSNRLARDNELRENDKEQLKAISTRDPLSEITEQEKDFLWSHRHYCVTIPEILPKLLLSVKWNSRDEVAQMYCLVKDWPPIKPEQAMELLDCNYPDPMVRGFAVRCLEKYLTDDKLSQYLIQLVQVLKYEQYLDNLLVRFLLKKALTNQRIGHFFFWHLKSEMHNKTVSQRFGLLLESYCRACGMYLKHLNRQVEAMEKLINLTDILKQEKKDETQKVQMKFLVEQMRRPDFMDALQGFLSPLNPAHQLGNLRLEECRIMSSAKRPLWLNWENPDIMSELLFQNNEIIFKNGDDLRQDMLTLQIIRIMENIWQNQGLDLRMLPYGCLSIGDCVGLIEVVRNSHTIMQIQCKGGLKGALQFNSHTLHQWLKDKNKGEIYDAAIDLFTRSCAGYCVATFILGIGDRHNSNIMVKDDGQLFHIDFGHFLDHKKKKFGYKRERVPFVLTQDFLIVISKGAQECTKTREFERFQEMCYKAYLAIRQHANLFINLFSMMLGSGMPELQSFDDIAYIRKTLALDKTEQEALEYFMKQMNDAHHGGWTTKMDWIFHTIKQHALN
Assay [4] in a line: Cytotoxicity against human PC3 cells assessed as cell growth inhibition after 48 hrs by MTT assay. The format is functional. As to conditions: PC-3, 48 h. An outline of the steps:
as §1

Assay [5] in a line: Cytotoxicity against human MCF7 cells assessed as cell growth inhibition after 48 hrs by MTT assay. The assay is classed as functional. As to conditions: MCF7, 48 h. An outline of the steps:
as §1

Assay [6] is described as follows: Cytotoxicity against human HL60 cells assessed as cell growth inhibition after 48 hrs by MTT assay. The format is functional. As to conditions: HL-60, 48 h. An outline of the steps:
as §1

The species named for assay [7] is Homo sapiens. The assay can be described thus: Selectivity ratio of IC50 for PI3Kdelta (unknown origin) to IC50 for PI3Kalpha (unknown origin).
Assay [8] is filed under the species Homo sapiens. The assay can be described thus: Selectivity ratio of IC50 for PI3Kgamma (unknown origin) to IC50 for PI3Kalpha (unknown origin).
The species named for assay [9] is Homo sapiens. The assay can be described thus: Selectivity ratio of IC50 for PI3Kbeta (unknown origin) to IC50 for PI3Kalpha (unknown origin).

Take `N#CCc1ccc(Nc2ncnc3ccc(-c4ccc5ccccc5c4)cc23)cc1`: the GI50 stood at 48 µM in assay [1]; 31 µM in assay [2]; 22 µM in assay [4]; 16 µM in assay [5]; 25 µM in [6]. The molecule also showed an inhibition in assay [3] of 8.2%.
`N#CCc1ccc(Nc2ncnc3ccc(-c4cccc([N+](=O)[O-])c4)cc23)cc1`: the Ratio IC50 in assay [7] was over 22.2; in [8], 1.9; in assay [9], over 22.2. The GI50 worked out at 7 µM in [1]; 23 µM in assay [2]; 29 µM in assay [4]; 12 µM in [5]; 15 µM in assay [6]. In assay [3], this molecule returned an inhibition of 38.1%.
For the molecule `CC(=O)c1ccc(-c2ccc3ncnc(Nc4ccc(CC#N)cc4)c3c2)cc1`, the Ratio IC50 in assay [7] was over 37; in assay [8], 0.5; in [9] it was over 37. Further, the GI50 in assay [1] came to 13 µM; in assay [2], 32 µM; in [4] it was 24 µM; in [5], 45 µM; in [6], 28 µM. The inhibition in assay [3] was determined as 44%.
Turning to `N#CCc1ccc(Nc2ncnc3ccc(-c4ccccc4C=O)cc23)cc1`, the GI50 in assay [1] was 90 µM; in [2], 39 µM; in assay [4], 21 µM; in assay [5], 91 µM; in [6], 42 µM. The molecule further had an inhibition in assay [3] of 1.3%.
`N#CCc1ccc(Nc2ncnc3ccc(-c4ccc(OCc5ccc(F)cc5)cc4)cc23)cc1`: the GI50 worked out at 13 µM in assay [1]; 16 µM in [2]; 13 µM in [4]; 12 µM in assay [5]; 14 µM in assay [6]. Moreover, the inhibition in assay [3] turned out to be 11%.
Regarding `Cc1ccccc1-c1ccc2ncnc(Nc3ccc(CC#N)cc3)c2c1`, the 50% growth inhibitory concentration (GI50) was 68 µM in [1]; 32 µM in assay [2]; 38 µM in assay [4]; over 100 µM in [5]; 36 µM in assay [6]. In [3], the inhibition worked out at 4.1%.
Turning to `C=Cc1ccc(-c2ccc3ncnc(Nc4ccc(CC#N)cc4)c3c2)cc1`, the Ratio IC50 in [7] and in assay [9] was 1 each time. Besides, the GI50 amounted to 32 µM in assay [1]; 27 µM in assay [2]; 34 µM in assay [4]; 11 µM in [5]; 16 µM in [6]. Further, in assay [3], the inhibition is 36.4%.
For the molecule `CCOc1ccc(-c2ccc(-c3ccc4ncnc(Nc5ccc(CC#N)cc5)c4c3)cc2)cc1`, the GI50 in assay [1] was 33 µM; in assay [2] it was 30 µM; in assay [4], 17 µM; in assay [5], 26 µM; in assay [6], 16 µM.
With `N#CCc1ccc(Nc2ncnc3ccc(-c4ccncc4)cc23)cc1`, the Ratio IC50 was over 14.2 in assay [7], 0.5 in assay [8] and over 14.2 in assay [9]. In addition, the concentration for 50% growth inhibition (GI50) came to 39 µM in assay [1]; 35 µM in [2]; 76 µM in assay [4]; 32 µM in assay [5]; 32 µM in assay [6]. Also, the inhibition in assay [3] is 45.6%.
In the case of `N#CCc1ccc(Nc2ncnc3ccc(-c4cc5ccccc5o4)cc23)cc1`, the GI50 in assay [1] stood at 28 µM; in [2], 10 µM; in assay [4], 8 µM; in assay [5], 9 µM; in assay [6], 17 µM. This molecule had an inhibition in assay [3] of 29.8%.
On to `N#CCc1ccc(Nc2ncnc3ccc(-c4cnc5ccccc5c4)cc23)cc1`, for which the GI50 in [1] is 90 µM; in assay [2] it was 89 µM; in [4], 23 µM; in assay [5], 32 µM; in [6], 44 µM.
As to `N#CCc1ccc(Nc2ncnc3ccc(-c4cccc5c4oc4ccccc45)cc23)cc1`, the GI50 in assay [1] was 31 µM; in [2], 36 µM; in [4], 16 µM; in assay [5], 27 µM; in [6], 12 µM. Further, the inhibition in assay [3] is 1.5%.
With `N#CCc1ccc(Nc2ncnc3ccc(-c4ccc(-c5ccccc5)cc4)cc23)cc1`, the GI50 in [1] came to 30 µM; in assay [2], 13 µM; in assay [4] it was 10 µM; in assay [5], 29 µM; in [6] it was 16 µM.
As for `N#CCc1ccc(Nc2ncnc3ccc(-c4ccc(F)cc4F)cc23)cc1`, the GI50 in assay [1] was found to be 21 µM; in assay [2], 9 µM; in [4], 28 µM; in assay [5], 10 µM; in [6], 7 µM. In assay [3], this molecule had an inhibition of 17%.
`CC(=O)Nc1cccc(-c2ccc3ncnc(Nc4ccc(CC#N)cc4)c3c2)c1`: the GI50 in assay [1] was determined as 40 µM; in assay [2], 24 µM; in assay [4], 27 µM; in [5], 23 µM; in [6], 32 µM. For the same molecule, the inhibition in assay [3] worked out at 16.4%.
Take `N#CCc1ccc(Nc2ncnc3ccc(-c4ccc5c(c4)OCO5)cc23)cc1`: the Ratio IC50 in assay [7] was over 31.1; in [8], 0.6; in [9], over 31.1. Further, the GI50 came out at 33 µM in [1]; 24 µM in assay [2]; 7 µM in assay [4]; 34 µM in [5]; 27 µM in assay [6]. For the same molecule, the inhibition in assay [3] was determined as 48.6%.
For the molecule `N#CCc1ccc(Nc2ncnc3ccc(-c4ccc(-c5ccccc5)cc4F)cc23)cc1`, the GI50 amounted to 33 µM in [1]; 32 µM in assay [2]; 14 µM in [4]; 13 µM in assay [5]; 16 µM in [6]. Also, the inhibition in assay [3] came to 20.3%.
As to `N#CCc1ccc(Nc2ncnc3ccc(-c4ccc5c(c4)OCCO5)cc23)cc1`, the Ratio IC50 in [7] is over 29.2; in assay [8] it was 4; in [9], over 29.2. Also, the GI50 in assay [1] is 32 µM; in [2], 27 µM; in assay [4] it was 34 µM; in assay [5] it was 34 µM; in [6], 21 µM. Moreover, the inhibition in assay [3] was found to be 33%.
Consider `N#CCc1ccc(Nc2ncnc3ccc(-c4cc5ccccc5s4)cc23)cc1`, for which the GI50 in assay [1] was determined as 24 µM; in assay [2], 14 µM; in [4], 13 µM; in [5] it was 8 µM; in [6], 14 µM. Further, in assay [3], the inhibition was 2.7%.
Take `N#CCc1ccc(Nc2ncnc3ccc(-c4cccc5c4sc4ccccc45)cc23)cc1`: the GI50 amounted to 33 µM in [1]; 34 µM in assay [2]; 18 µM in assay [4]; 34 µM in assay [5]; 31 µM in [6].
